Measured values taken from PubChem BioAssay.
Values without a mark were called inactive. Records with an inconclusive call do not appear. Activity calls are given as the source filed them.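 How the source made its calls, unless noted: active means cell viability at or below a set limit in both duplicate runs, the limit being the all-compound median minus 4 SD (cut at about 23% in these data, passing the limit was not always enough); inconclusive means no clear call, values can overlap the other calls; inactive means the rest.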

Assays:
[1] = S. cerevisiae growth inhibition in permissive medium (OD615), pilot counter-assay for S. cerevisiae lifespan shortening project, permissive growth control (AID 705;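 active means growth inhibition above 25% in both replicates, a cutoff set 3 SD above the mean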); settings: OD615, 24 h, at 10 µM, stronger effect = higher value
Outline: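 System: S. cerevisiae with engineered DeaD lifespan system. Medium: SC raffinose/galactose permissive medium. Doses: single compound dose of 10 µM, 0.25% DMSO final. Schedule: 24 h exposure, 30 °C. Measured by: OD615 turbidity read. Read-out: growth inhibition.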

[2] = S. cerevisiae growth inhibition in restrictive medium, OD615, pilot screen, restrictive growth control, yeast lifespan reduction project (AID 706;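 active means growth inhibition above a set limit, 3 SD over mean compound inhibition, in both replicates, cut at about 43% in these data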;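 further: modified DeaD lifespan yeast strain shifted to restrictive glucose medium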); settings: OD615, 48 h, at 10 µM, stronger effect = higher value
Outline: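 Assay system – genetically modified Saccharomyces cerevisiae, DeaD replicative lifespan assay strain · Medium – CSMM-D glucose medium · Doses – 10 µM compound, 0.25% DMSO · Times – 4 h pre-incubation, 48 h exposure at 30 °C · Signal – optical density at 615 nm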

[3] = doxorubicin toxicity protection in MRP-1 cells – H69AR cells, CellTiter-Glo, duplicate, MRP-1 activator project, pilot screen (AID 807;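 active means viability increase at or above a cutoff of the median across tested compounds plus 3 SD, cut at about 8.5% in these data, passing the limit was not always enough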;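 further: compound pretreatment 18-22 h then 72 h combined with doxorubicin; 0% = doxorubicin alone and 100% = vehicle without doxorubicin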); settings: H69AR viability with doxorubicin, CellTiter-Glo luminescence; at 10 µM; stronger effect = higher value
[4] = viability of HCT116 without oncogenic beta-catenin – human colon tumor cells, pilot screen (AID 823); settings: HCT116 beta-catenin knockout viability, CellTiter-Glo, 60 h; at 10 µM; stronger effect = lower value;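 further: 0% = wells killed by 20 µM Hyamine and 100% = untreated DMSO cell wells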
[5] = viability of PTEN-null HCT116 cells – cell-based, HCT116 clonal line, CellTiter-Glo, pilot screen (AID 824;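 active means viability at or below 27.92% in each of two runs, the all-compound median minus 4 SD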;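 further: 0% = 20 µM Hyamine control and 100% = vehicle cell control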); settings: HCT116 PTEN-deleted viability, 60 h, at 10 µM, stronger effect = lower value
[6] = RAM pathway blockade in budding yeast – dse1pr::URA3 reporter, 5-FOA selection, pilot screen (AID 869;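 active means inhibition over a set limit, the all-compound mean plus 3 SD, in both replicate runs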;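 further: 0% = DMSO wells with no growth and 100% = 10 µM 1-NA-PP1 with full growth; RAM network block rescues cells from 5-FOA so hits raise OD615 growth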); settings: S. cerevisiae dse1pr::URA3 5-FOA growth, OD615, 2 d; at 10 µM; stronger effect = higher value; strain carries analog-sensitive mutant Cbk1 kinase
[7] = RAM signaling pathway blockade in yeast – S. cerevisiae, Pdr1DBD-CYC8 efflux-inhibited sensitized strain, primary screen (AID 1298;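 active means RAM network inhibition above 8.4% in each of two replicates, 3 SD over the compound average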;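 further: 0% = DMSO untreated cells without growth and 100% = 10 µM 1-NA-PP1 full growth; higher means more yeast growth rescued from 5-FOA killing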); settings: S. cerevisiae cbk1-as DSE1-URA3 strain, 5-FOA growth OD615, 2 d; at 50 µM; stronger effect = higher value

Row | Compound | growth inhibition [1] | growth inhibition [2] | viability increase [3] [%] | viability [4] [%] | viability [5] [%] | inhibition [6] [%] | RAM network inhibition [7] [%]
1 | CCNc1nc(NCC)nc(Oc2ccc(OCC)nn2)n1 | -15.2% | -14.6% | -0.87 | 88.1 | 92.2 | 2.82 | 4.95
2 | O=C(NCCCN1CCCC1=O)c1ccc2c(c1)ncn2C1CCCCC1 | 0.37% | 2.91% | 1.87 | 105 | 109 | 0.03 | 10.9
3 | CC(C)c1nc(SCC(=O)N2CCOCC2)c2c(=O)n(C)c(=O)n(C)c2n1 | 2.91% | -8.92% | -1.75 | 102 | 95.6 | 2.57 | -2.21
4 | Cc1nnc(NC(=O)CCCCCN2C(=O)C3C4C=CC(C4)C3C2=O)s1 (stereo unspecified) | -10.6% | -1.29% | 1.66 | 96.7 | 102 | -0.595 | 3.05
5 | COCCn1c(=O)[nH]c2cc(C(=O)NCC3CCCO3)ccc2c1=O (stereo unspecified) | -6.33% | -1.18% | -0.04 | 100 | 95.2 | 1.23 | 1.45
6 | O=C(Nc1cccc(F)c1)c1ccc(S(=O)(=O)N2CCOCC2)cc1 | -17% | -7.46% | -2.24 | 98.3 | 99.6 | 1.13 | -1.21
7 | Cn1c(C(=O)N2CCCC2)cc2c(=O)n(C)c3ccccc3c21 | -2.97% | 3.21% | -3.32 | 102 | 95.5 | 2.04 | -0.2
8 | COc1ccc(N(CC(=O)NCc2ccc3c(c2)OCO3)S(=O)(=O)c2c(C)nn(C)c2C)cc1 | -12.2% | -3.47% | -2.86 | 101 | 101 | 0.12 | 2.04
9 | O=C(NCC(c1cccs1)N1CCOCC1)c1cc2ccccc2o1 (stereo unspecified) | -2.08% | -15.1% | -1.69 | 99.3 | 100 | 0.345 | 0.26
10 | CCOC(=O)Nc1cc(C)c(Cl)cc1OC | -8.55% | -0.98% | -2.98 | 84.5 | 75.7 | 2.17 | 5.3
11 | O=C(CCS(=O)(=O)c1cccs1)NC1CCCCCC1 | -2.95% | -4.64% | -0.19 | 94.6 | 92.7 | 1.29 | 5.23
12 | CCCNC(=O)CS(=O)Cc1nc(-c2ccc(OC)cc2)oc1C (stereo unspecified) | -5.5% | 19.6% | -2.12 | 97.2 | 93.9 | 1.62 | 3.43
13 | C=CCOC(=O)C1CC=CCC1C(=O)Oc1ccc(F)cc1F (stereo unspecified) | -18.3% | -15.3% | -1.32 | 100 | 94 | 2.56 | 1.82
14 | O=C(c1ccc(NC2=NC3CS(=O)(=O)CC3S2)cc1)N1CCc2ccccc2C1 (stereo unspecified) | -0.26% | 11.2% | -0.55 | 109 | 106 | 1.67 | 5.69
15 | C=C(C)CC1N(c2cccc(OC)c2)C(=O)C2C(C(=O)O)C3C=CC21O3 (stereo unspecified) | -5.17% | 4.84% | -1.04 | 103 | 95.3 | -0.415 | 5.36
16 | O=C(Nc1ccc(Br)cc1)c1cnccn1 | -12.7% | -21.8% | -0.6 | 98.1 | 94.4 | 1.59 | 4.87
17 | Cc1cc(NC(=O)CSc2ccc3nnc(-c4ccccn4)n3n2)no1 | -3.09% | 10.1% | -1.04 | 102 | 90.4 | 0.535 | 1.71

Row | Compound | growth inhibition [1] | growth inhibition [2] | viability increase [3] [%] | viability [4] [%] | viability [5] [%] | inhibition [6] [%] | RAM network inhibition [7] [%]
18 | COC(=O)C1=C(C)Nc2ccc(C)cc2S1 | 14.1% | 29.2% | -2.27 | 98.8 | 100 | 1.25 | 3.11
19 | CS(=O)(=O)Nc1ccccc1Oc1ccccc1 | -4.92% | 2.56% | -0.66 | 97.5 | 92.8 | -0.23 | -0.46
20 | COC(=O)C(C)NC(=O)C1CCCN1S(=O)(=O)c1cc(C)c(Cl)cc1C (stereo unspecified) | -5.19% | -6.72% | -1.54 | 93.8 | 94.9 | 0.935 | 0.4
21 | COC(=O)C1C(=O)C=C(N2CCOCC2)CC1(C)C (stereo unspecified) | -10.6% | -10.2% | -0.72 | 96.4 | 105 | 0.685 | 1.92
22 | N#CC1=C2SCN(Cc3ccco3)CN2C(=O)CC1c1c(F)cccc1Cl (stereo unspecified) | -2.04% | 20.3% | -4.91 | 88 | 88.1 | 1.95 | 4.76
23 | CCOc1ccc(C2CC(c3ccc(CC)cc3)Nc3nc(N)nn32)cc1 (stereo unspecified) | 13.7% | 21.5% | 5.61 | 97.5 | 90.2 | 0.69 | 8.15
24 | COc1ccc(C/C(N)=N/n2cnnc2)cc1 | 2.64% | -3.72% | 0.39 | 100 | 106 | 0.64 | 3.02
25 | Cc1ccc(O)c(-c2cc(C(F)(F)C(F)F)[nH]n2)c1 | -5.95% | -19.7% | -4.24 | 97.1 | 87.3 | 0.725 | 3.84
26 | O=c1cc(O)sc2ccccc12 | -4.72% | -8.78% | -2.09 | 96.4 | 94.4 | 0.79 | -0.87
27 | O=C(Nc1ccccc1)N(CCCN1CCOCC1)Cc1cccs1 | -1.32% | 9.1% | -3.05 | 96.3 | 93.9 | 2.5 | 0.88
28 | CC1CCC(NC(=O)c2cc3c(=O)n(C)c4ccccc4c3n2C)CC1 (stereo unspecified) | -12.8% | -9.28% | -4.41 | 76.8 | 66 | 2.25 | 4.58
29 | COCCNC(=O)c1ccccc1NC(=O)C1COc2ccccc2O1 (stereo unspecified) | -3.84% | -0.665% | -0.74 | 95.8 | 102 | 2.8 | 4.39
30 | Cn1c(=O)c(C(=O)Nc2ncccn2)c(O)c2ccccc21 | 39.2% (active) | 63.5% (active) | -3.95 | 87.1 | 89.5 | 0.475 | -1.44
31 | CCCNc1nc2c(c(=O)[nH]c(=O)n2C)n1Cc1cccc(Br)c1 | -4.76% | -9.2% | -2.4 | 97.8 | 92.6 | 3.46 | 7.91
32 | O=C(CC1(O)C(=O)Nc2ccccc21)c1ccccc1 (stereo unspecified) | 1.47% | -8.37% | -3.28 | 92.2 | 96.7 | 0.055 | -1.83
33 | CCOC(=O)c1c(CC(C)C)csc1NC=O | -4.46% | -33.1% | -1.84 | 81.8 | 80.1 | 1.18 | 0.88
